{"data": "Assay results from different studies", "target": "Amine oxidase [flavin-containing] B (MAOB, Homo sapiens, UniProt P27338)", "read-out": "enzyme activity", "action": "inhibitor", "Sequence (P27338 1-520, as in one of the studies)": "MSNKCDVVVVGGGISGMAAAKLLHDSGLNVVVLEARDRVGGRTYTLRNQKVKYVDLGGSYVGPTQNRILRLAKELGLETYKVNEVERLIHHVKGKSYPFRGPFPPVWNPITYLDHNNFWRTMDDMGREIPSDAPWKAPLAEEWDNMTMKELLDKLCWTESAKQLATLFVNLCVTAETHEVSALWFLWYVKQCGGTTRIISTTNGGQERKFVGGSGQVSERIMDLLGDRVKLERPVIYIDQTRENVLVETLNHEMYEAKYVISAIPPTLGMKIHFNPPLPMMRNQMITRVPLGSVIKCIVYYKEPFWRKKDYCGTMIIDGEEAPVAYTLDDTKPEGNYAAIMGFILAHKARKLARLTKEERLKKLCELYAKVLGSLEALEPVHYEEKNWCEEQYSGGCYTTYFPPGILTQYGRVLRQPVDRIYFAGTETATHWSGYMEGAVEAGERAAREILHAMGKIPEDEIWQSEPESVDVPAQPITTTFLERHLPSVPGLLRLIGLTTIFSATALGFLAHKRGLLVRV", "note": "Each line is one published result; the experiments were not run side by side."}
{"SMILES": "COc1ccc(/C=C/C(=O)N2CCc3ccccc3C2)cc1OC", "technique": "fluorescence", "IC50 [µM]": 0.73}
{"SMILES": "O=c1c(O)c(-c2ccc(O)c(O)c2)oc2cc(O)ccc12", "IC50 [µM]": "> 100"}
{"SMILES": "Nc1nn(-c2ccccc2)nc1C(=O)O", "technique": "fluorescence", "IC50 [µM]": "> 10"}
{"SMILES": "O=C(Nc1ccc([N+](=O)[O-])cc1Cl)c1cc2ccccc2o1", "IC50 [µM]": 0.123}
{"SMILES": "O=C(c1ccc(O)cc1O)[C@H](O)[C@@H](O)c1ccc(O)cc1", "IC50 [µM]": 29.9}
{"SMILES": "COc1cc(/C=C/C(=O)N2CCc3ccccc3C2)ccc1OCc1ccccc1", "technique": "fluorescence", "IC50 [µM]": 3.1}
{"SMILES": "O=C(Nc1ccc(OC(F)(F)F)cc1)c1cc(Cl)ccc1O", "IC50 [µM]": 0.128}
{"SMILES": "CCn1c(-c2nc3cc(C(=O)N4CCC[C@@H](N)C4)cc(OC)c3n2C)cc2cccnc21", "IC50 [µM]": 25.1}
{"SMILES": "c1ccc2[nH]c(-c3nc4ccccc4[nH]3)nc2c1", "technique": "fluorescence", "IC50 [µM]": "> 30"}
{"SMILES": "COc1cc(/C=C/C(=O)N2CCC(Cc3ccccc3)CC2)ccc1OC1CCCCC1", "technique": "fluorescence", "IC50 [µM]": 0.56}
{"SMILES": "O=c1cc(-c2ccc(O)cc2)oc2c([C@@H]3O[C@H](CO)[C@@H](O)[C@H](O)[C@H]3O)c(O)cc(O)c12", "IC50 [µM]": 34.1}
{"SMILES": "COc1cccc(CNc2nc3ccc(C)cc3n3cnnc23)c1", "technique": "fluorescence", "IC50 [µM]": 0.18}
{"SMILES": "O=C(/C=C/c1ccc(O)cc1)c1ccc(O)cc1O", "IC50 [µM]": 0.51}
{"SMILES": "C#CCOc1ccc(/C=C/C(=O)N2CCc3ccccc3C2)cc1OC", "technique": "fluorescence", "IC50 [µM]": 0.54}
{"SMILES": "Cn1c(=O)[nH]c(=O)n2c(CC(=O)Nc3cccc4ccccc34)cnc12", "technique": "fluorescence", "IC50 [µM]": 8.7}
{"SMILES": "O=c1cc(-c2ccc(O)cc2)oc2c([C@@H]3O[C@H](CO)[C@@H](O)[C@H](O)[C@H]3O)c(O)c([C@@H]3O[C@H](CO)[C@@H](O)[C@H](O)[C@H]3O)c(O)c12", "IC50 [µM]": 43.3}
